Experimental data published in PMC7670640 (Pharmacology Research & Perspectives, 2020).

Experiments:
[1] = Multiple ascending dose part; format: in vivo, human
How it was run: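 Healthy men, double-blind, randomized 6 active:2 placebo per cohort. Oral test compound or placebo once daily for 14 days, each dose after a moderate-fat meal (~600 calories, ~30% from fat). An expansion cohort (24 planned) assessed GI tolerability. Monitoring covered AEs, physical exams, vital signs, ECGs, clinical labs, suicidal risk, and GI and hepatobiliary abnormalities. AEs were MedDRA 21.0-coded and summarized descriptively.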

[2] = Multiple ascending dose part; format: in vivo, human; conditions: for AUC / Cmax / Tmax: human, plasma, oral, multiple‐dose; for AUC: AUC0‐24, geometric mean (%CVb); for Cmax: geometric mean (%CVb); for Tmax: median (range)
[3] = Relative bioavailability study: safety and tolerability; format: in vivo, human
HIV‐1 subtypes = experiment: Inhibition across HIV‐1 subtypes; conditions: background statement, no reference given
[4] = 50 mg once daily for 14 days (N = 6)
[5] = 100 mg once daily for 14 days (N = 6)
[6] = 200 mg once daily for 14 days (N = 25; cohort 5 and expansion cohort)
[7] = 320 mg once daily for 14 days (N = 7)
[8] = Part 2, across 58 participants (GSK3640254 n = 44 or placebo n = 14)

SMILES: C=C(C)[C@@H]1CC[C@]2(NCCN3CCS(=O)(=O)CC3)CC[C@]3(C)[C@H](CC[C@@H]4[C@@]5(C)CC=C(C6=CC[C@@](CF)(C(=O)O)CC6)C(C)(C)[C@@H]5CC[C@]43C)[C@@H]12 [GSK3640254]
- Adverse event: Abdominal distension [1, 4]: 0 n (%)
- Adverse event: Abdominal pain [1, 4]: 1 (17) n (%)
- Adverse event: Abnormal dreams [1, 4]: 0 n (%)
- Adverse event: Agitation [1, 4]: 0 n (%)
- Adverse event: Any event [1, 4]: 4 (67) n (%)
- Adverse event: Arthropod bite [1, 4]: 0 n (%)
- Adverse event: Back pain [1, 4]: 0 n (%)
- Adverse event: Catheter‐site bruise [1, 4]: 0 n (%)
- Adverse event: Catheter‐site pain [1, 4]: 0 n (%)
- Adverse event: Constipation [1, 4]: 0 n (%)
- Adverse event: Contact dermatitis [1, 4]: 1 (17) n (%)
- Adverse event: Contusion [1, 4]: 1 (17) n (%)
- Adverse event: Disturbance in attention [1, 4]: 0 n (%)
- Adverse event: Dizziness [1, 4]: 1 (17) n (%)
- Adverse event: Dry skin [1, 4]: 0 n (%)
- Adverse event: Fatigue [1, 4]: 2 (33) n (%)
- Adverse event: Gastrointestinal disorders [1, 4]: 2 (33) n (%)
- Adverse event: Headache [1, 4]: 3 (50) n (%)
- Adverse event: Lethargy [1, 4]: 0 n (%)
- Adverse event: Musculoskeletal stiffness [1, 4]: 1 (17) n (%)
- Adverse event: Nausea [1, 4]: 0 n (%)
- Adverse event: Oropharyngeal pain [1, 4]: 0 n (%)
- Adverse event: Rash [1, 4]: 0 n (%)
- Adverse event: Somnolence [1, 4]: 1 (17) n (%)
- Adverse event: Vessel puncture site bruise [1, 4]: 0 n (%)
- Adverse event: Abdominal distension [1, 5]: 0 n (%)
- Adverse event: Abdominal pain [1, 5]: 0 n (%)
- Adverse event: Abnormal dreams [1, 5]: 0 n (%)
- Adverse event: Agitation [1, 5]: 1 (17) n (%)
- Adverse event: Any event [1, 5]: 5 (83) n (%)
- Adverse event: Arthropod bite [1, 5]: 0 n (%)
- Adverse event: Back pain [1, 5]: 1 (17) n (%)
- Adverse event: Catheter‐site bruise [1, 5]: 1 (17) n (%)
- Adverse event: Catheter‐site pain [1, 5]: 0 n (%)
- Adverse event: Constipation [1, 5]: 0 n (%)
- Adverse event: Contact dermatitis [1, 5]: 0 n (%)
- Adverse event: Contusion [1, 5]: 1 (17) n (%)
- Adverse event: Disturbance in attention [1, 5]: 0 n (%)
- Adverse event: Dizziness [1, 5]: 2 (33) n (%)
- Adverse event: Dry skin [1, 5]: 0 n (%)
- Adverse event: Fatigue [1, 5]: 1 (17) n (%)
- Adverse event: Gastrointestinal disorders [1, 5]: 0 n (%)
- Adverse event: Headache [1, 5]: 1 (17) n (%)
- Adverse event: Lethargy [1, 5]: 0 n (%)
- Adverse event: Musculoskeletal stiffness [1, 5]: 0 n (%)
- Adverse event: Nausea [1, 5]: 0 n (%)
- Adverse event: Oropharyngeal pain [1, 5]: 0 n (%)
- Adverse event: Rash [1, 5]: 0 n (%)
- Adverse event: Somnolence [1, 5]: 0 n (%)
- Adverse event: Vessel puncture site bruise [1, 5]: 0 n (%)
- Adverse event: Abdominal distension [1, 6]: 1 (4) n (%)
- Adverse event: Abdominal pain [1, 6]: 1 (4) n (%)
- Adverse event: Abnormal dreams [1, 6]: 2 (8) n (%)
- Adverse event: Agitation [1, 6]: 1 (4) n (%)
- Adverse event: Any event [1, 6]: 19 (76) n (%)
- Adverse event: Arthropod bite [1, 6]: 0 n (%)
- Adverse event: Back pain [1, 6]: 2 (8) n (%)
- Adverse event: Catheter‐site bruise [1, 6]: 1 (4) n (%)
- Adverse event: Catheter‐site pain [1, 6]: 0 n (%)
- Adverse event: Constipation [1, 6]: 2 (8) n (%)
- Adverse event: Contact dermatitis [1, 6]: 7 (28) n (%)
- Adverse event: Contusion [1, 6]: 3 (12) n (%)
- Adverse event: Disturbance in attention [1, 6]: 1 (4) n (%)
- Adverse event: Dizziness [1, 6]: 2 (8) n (%)
- Adverse event: Dry skin [1, 6]: 0 n (%)
- Adverse event: Fatigue [1, 6]: 1 (4) n (%)
- Adverse event: Gastrointestinal disorders [1, 6]: 6 (24) n (%)
- Adverse event: Headache [1, 6]: 3 (12) n (%)
- Adverse event: Lethargy [1, 6]: 1 (4) n (%)
- Adverse event: Musculoskeletal stiffness [1, 6]: 1 (4) n (%)
- Adverse event: Nausea [1, 6]: 1 (4) n (%)
- Adverse event: Oropharyngeal pain [1, 6]: 1 (4) n (%)
- Adverse event: Rash [1, 6]: 1 (4) n (%)
- Adverse event: Somnolence [1, 6]: 0 n (%)
- Adverse event: Vessel puncture site bruise [1, 6]: 1 (4) n (%)
- Adverse event: Abdominal distension [1, 7]: 0 n (%)
- Adverse event: Abdominal pain [1, 7]: 0 n (%)
- Adverse event: Abnormal dreams [1, 7]: 0 n (%)
- Adverse event: Agitation [1, 7]: 0 n (%)
- Adverse event: Any event [1, 7]: 6 (86) n (%)
- Adverse event: Arthropod bite [1, 7]: 2 (29) n (%)
- Adverse event: Back pain [1, 7]: 0 n (%)
- Adverse event: Catheter‐site bruise [1, 7]: 0 n (%)
- Adverse event: Catheter‐site pain [1, 7]: 1 (14) n (%)
- Adverse event: Constipation [1, 7]: 0 n (%)
- Adverse event: Contact dermatitis [1, 7]: 0 n (%)
- Adverse event: Contusion [1, 7]: 0 n (%)
- Adverse event: Disturbance in attention [1, 7]: 0 n (%)
- Adverse event: Dizziness [1, 7]: 1 (14) n (%)
- Adverse event: Dry skin [1, 7]: 1 (14) n (%)
- Adverse event: Fatigue [1, 7]: 0 n (%)
- Adverse event: Gastrointestinal disorders [1, 7]: 2 (29) n (%)
- Adverse event: Headache [1, 7]: 2 (29) n (%)
- Adverse event: Lethargy [1, 7]: 1 (14) n (%)
- Adverse event: Musculoskeletal stiffness [1, 7]: 0 n (%)
- Adverse event: Nausea [1, 7]: 1 (14) n (%)
- Adverse event: Oropharyngeal pain [1, 7]: 1 (14) n (%)
- Adverse event: Rash [1, 7]: 0 n (%)
- Adverse event: Somnolence [1, 7]: 1 (14) n (%)
- Adverse event: Vessel puncture site bruise [1, 7]: 0 n (%)
- participants reporting palpitations ([1]; Part 2, 200‐mg + expansion cohort, one participant, mild, unrelated to study drug): 2%
- most common AEs: contact dermatitis [1, 8]: 13.8%
- most common AEs: dizziness [1, 8]: 12.1%
- most common AEs: headache [1, 8]: 25.9%
- participants discontinued because of grade 1 maculopapular rash ([1]; expansion cohort, one participant): 2%
- AUC ([2]; 50 mg, Day 1, 50 mg, N = 6): 2860 ng·h/mL
- Cmax ([2]; 50 mg, Day 1, 50 mg, N = 6): 215 ng/mL
- Tmax ([2]; 50 mg, Day 1, 50 mg, N = 6): 3.8 h
- AUC ([2]; 100 mg, Day 1, 100 mg, N = 6): 6800 ng·h/mL
- Cmax ([2]; 100 mg, Day 1, 100 mg, N = 6): 536 ng/mL
- Tmax ([2]; 100 mg, Day 1, 100 mg, N = 6): 4.3 h
- AUC ([2]; 320 mg, Day 1, 320 mg, N = 7): 13500 ng·h/mL
- Cmax ([2]; 320 mg, Day 1, 320 mg, N = 7): 1040 ng/mL
- Tmax ([2]; 320 mg, Day 1, 320 mg, N = 7): 4 h
- increase in exposure upon repeat dosing ([2]; in vivo): two‐ to three‐fold
- dose‐proportionality of Cmax and AUC ([2]; multiple‐dose administration 50‐320 mg): trend toward less than dose‐proportional increases in exposure
- time to steady state ([2]; repeat once‐daily dosing): ≤ 8 days
- attainment of steady state (slope of trough concentration vs time close to zero) ([2]; trough concentrations from all participants): ≤ 8 days
- changes in laboratory values, vital signs, or ECG parameters ([3]; in vivo): No clinically significant changes in laboratory values, vital signs, or ECG parameters
- participants reporting at least one AE ([3]; of the 14 total participants, all mild): 50%
- inhibition across HIV‐1 subtypes (HIV‐1 subtypes): broad‐spectrum inhibition across various HIV‐1 subtypes
